Data set [1] is described as follows: folding enthalpy; higher = less favourable; fluorescence melt of hairpins on a sequencing array, two-state fit. Particulars: sodium 0.088 M. Put shortly: (§1)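 Folding enthalpy and melting temperature were estimated with bootstrapped two-state fits and combined across four replicates by inverse-variance weighting, with fitted temperatures raised by 9.35 °C to match UV melts. The data were Cy3 fluorescence of library hairpins, with annealed Cy3 and quencher oligos, on a sequenced MiSeq flow cell in 50 mM Na-HEPES pH 8.0, 25 mM NaCl, imaged in 2.5 °C steps up to 60 °C and normalised to pre-quench Cy3 and control constructs.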

A short description of data set [2]: melting temperature; fluorescence melt of hairpins on a sequencing array, two-state fit, raised by 9.35 °C to match UV melts. As to conditions: sodium 0.088 M. Put shortly:
as §1

For GTGCGGGGAAACCCGTGC (..((((....))))..), in data set [1], the folding enthalpy is -19.2 kcal/mol. Moreover, the Tm in data set [2] was 53.8 °C.

In the case of GCGTTACCGAAAGGTCGC (((..(((....)))))), in data set [1], the folding enthalpy is -25.3 kcal/mol. Also, the Tm in data set [2] came to 51.1 °C.

With GCAAAGCGAAAGCTCTGC (((.(((....))).))), the folding enthalpy in data set [1] was -31.1 kcal/mol. The Tm in data set [2] came out at 47 °C.

Take GAAGTGGGAAACTACTTC (((((.(....).))))): the folding enthalpy in data set [1] is -37.4 kcal/mol. Moreover, the Tm in data set [2] amounted to 43.1 °C.

Turning to GGAACAGGAAACTGCTCC (((.(((....))).))), the folding enthalpy in data set [1] was -31.1 kcal/mol. In addition, the Tm in data set [2] amounted to 40.8 °C.

On to GCCATCGGAAACGATGAC (.(((((....))))).), for which the folding enthalpy in data set [1] is -16 kcal/mol. In addition, the Tm in data set [2] is 48.6 °C.

As for AAACCGAAAGGTTT (((((....))))), the folding enthalpy in data set [1] is -20.7 kcal/mol. For the same sequence, in data set [2], the Tm came to 52.8 °C.

As to GCGGTGGGAAACCACCAC (.(((((....))))).), the folding enthalpy in data set [1] was -12.4 kcal/mol. In data set [2], the Tm turned out to be 48.1 °C.

Take GAACTGGAAACAGTTC ((((((....)))))): the folding enthalpy in data set [1] was -32.4 kcal/mol. Besides, the Tm in data set [2] was determined as 53.9 °C.

Turning to GCGTCGCGAAAGCGCGGC ((..(((....)))..)), the folding enthalpy in data set [1] was -12.6 kcal/mol. For the same sequence, the Tm in data set [2] came out at 61.1 °C.

Turning to TTTTGGAAACAAAA (((((....))))), the folding enthalpy in data set [1] was -9.86 kcal/mol. Moreover, the Tm in data set [2] came out at 27.4 °C.

Take GCCCTCGAAAGAGAGGC ((((((....))).))): the folding enthalpy in data set [1] was -31.1 kcal/mol. Besides, in data set [2], the Tm is 58.2 °C.

On to GCCGAACGAAAGTTTGGC (((.(((....))).))), for which the folding enthalpy in data set [1] was -35.2 kcal/mol. Further, the Tm in data set [2] worked out at 66 °C.

GCGTAGCGAAAGCGAGGC ((.(.((....)).).)): the folding enthalpy in data set [1] was -7.75 kcal/mol. For the same sequence, the Tm in data set [2] was 46.6 °C.

Regarding GATCCTAAGAAGGATC ((((((....)))))), in data set [1], the folding enthalpy was -35.3 kcal/mol. Besides, the Tm in data set [2] came to 48 °C.

On to GCTCCCGAAAGGGAAAGC ((((((....)))..))), for which the folding enthalpy in data set [1] was -16.6 kcal/mol. The Tm in data set [2] is 51.7 °C.

For GATCTTCTTGAAGATC ((((((....)))))), the folding enthalpy in data set [1] was -48 kcal/mol. The Tm in data set [2] was 54 °C.

For GTCGTGCCGAAAGGCGAC (((..(((....)))))), in data set [1], the folding enthalpy is -13.9 kcal/mol. The Tm in data set [2] is 44.6 °C.

Consider GATCTTAGGAAGATC ((((((...)))))), for which, in data set [1], the folding enthalpy was -30.5 kcal/mol. Further, the Tm in data set [2] came to 43.3 °C.

On to GATCACTACTGTGATC ((((((....)))))), for which the folding enthalpy in data set [1] is -42 kcal/mol. The Tm in data set [2] amounted to 56.5 °C.

Regarding GGCATACGAAAGTAGCC (((.(((....)))))), the folding enthalpy in data set [1] was -24.4 kcal/mol. For the same sequence, the Tm in data set [2] is 52.7 °C.

As to GCGGCTTCCGC ((((...)))), the folding enthalpy in data set [1] is -25.9 kcal/mol. Besides, the Tm in data set [2] was found to be 57.8 °C.

In the case of GTGTTGGGAAACCAGCAC (((.(((....))).))), the folding enthalpy in data set [1] is -43.9 kcal/mol. In data set [2], the Tm amounted to 51.4 °C.

On to GACTGCGAAAGCATGTC ((((((....))).))), for which the folding enthalpy in data set [1] was -23.1 kcal/mol. Further, in data set [2], the Tm turned out to be 54.5 °C.

On to GTGTTTGGAAACAAGCAC (((.(((....))).))), for which, in data set [1], the folding enthalpy is -30.5 kcal/mol. In data set [2], the Tm was found to be 46.6 °C.

Consider GGCTTCCGAAAGGAGCC (((.(((....)))))), for which the folding enthalpy in data set [1] was -37.1 kcal/mol. The Tm in data set [2] amounted to 60 °C.

Turning to GGTGGCGCGAAAGCGACC (((..(((....)))))), the folding enthalpy in data set [1] was -9.77 kcal/mol. Further, in data set [2], the Tm was 52.8 °C.

For the sequence GCCCGGGGAAACCCAGGC (((.(((....))).))), the folding enthalpy in data set [1] is -32.6 kcal/mol. Further, the Tm in data set [2] came to 52.8 °C.

Consider GGCTTGAAAAAGCC (((((....))))), for which, in data set [1], the folding enthalpy is -31.3 kcal/mol. The Tm in data set [2] is 59.6 °C.

As to GTCCCAGCGAAAGCTGAC (((..(((....)))))), the folding enthalpy in data set [1] was -8.81 kcal/mol. The Tm in data set [2] was 22.4 °C.

As to GGCGGCGAAAGCCCAGCC ((((((....)))..))), in data set [1], the folding enthalpy was -18.5 kcal/mol. Moreover, in data set [2], the Tm is 57.8 °C.

For GATCTCGCTGGAGATC ((((((....)))))), the folding enthalpy in data set [1] was -36.8 kcal/mol. Further, the Tm in data set [2] is 54.3 °C.

On to GGTGGGCGAAAGCCTACC (((.(((....))).))), for which the folding enthalpy in data set [1] is -22.3 kcal/mol. In addition, in data set [2], the Tm came to 65.6 °C.

CGCCCGGAAACGGTGCG ((((((....))).))): in data set [1], the folding enthalpy is -31.7 kcal/mol. The Tm in data set [2] worked out at 57.9 °C.

Turning to GGACATCGAAAGATATCC (((.(((....))).))), the folding enthalpy in data set [1] was -29.8 kcal/mol. The Tm in data set [2] is 38 °C.

With GATCGGGAGCCGATC ((((((...)))))), the folding enthalpy in data set [1] was -22 kcal/mol. The Tm in data set [2] came out at 53.7 °C.

Turning to GAACTAGGAAACTAGTTC (((((((....))))))), the folding enthalpy in data set [1] is -40.2 kcal/mol. Also, the Tm in data set [2] is 53.8 °C.

The values are drawn from the array DNA melting data of Ke et al. (doi:10.1101/2024.01.08.574731).
